Published values from different studies.
Lines come from different studies, so protocols differ. pKd: −log10 of the molar value.
SMARCA2 bromodomain: SWI/SNF-related matrix-associated actin-dependent regulator of chromatin subfamily A member 2, bromodomain (SMARCA2, Homo sapiens, UniProt P51531)
HSP90B1: Endoplasmin (HSP90B1, Canis lupus familiaris, UniProt P41148)
MTOR: Serine/threonine-protein kinase mTOR (MTOR, Homo sapiens, UniProt P42345)

Cc1ncsc1-c1ccc(CNC(=O)[C@@H]2C[C@H](O)CN2C(=O)[C@@H](NC(=O)C2(F)CC2)C(C)(C)C)c(OCCOc2ccc(CN3CCN(c4cc(-c5ccccc5O)nnc4N)CC3)cc2)c1
pKd (SMARCA2 bromodomain; binding; SPR): 5.96

COC(=O)c1c(O)cc(O)c(Cl)c1CCC(=O)Nc1cccc(Cl)c1
pKd (HSP90B1; ligand displacement; FP): 5.19

CC1(C)[C@@H]2CC[C@@]1(C)C(=O)C2
pKd (Camphor 5-monooxygenase (camC, Pseudomonas putida, UniProt P00183); binding; ITC): 5.92

CCC(=O)N1CCC(C(=O)NCC(=O)N2CCN(c3nc(-c4cnc(N)nc4C(F)F)nc(N4CCOCC4)n3)CC2)CC1
pKd (MTOR; binding; competition with immobilised ligand): 7.48

Cc1cc2nc3c(=O)[nH]c(=O)nc-3n(C[C@H](O)[C@H](O)[C@H](O)COP(=O)(O)OP(=O)(O)OC[C@H]3O[C@@H](n4cnc5c(N)ncnc54)[C@H](O)[C@@H]3O)c2cc1C
pKd (Heterogeneous nuclear ribonucleoprotein H (Homo sapiens, UniProt P31943); binding; lysate): 7.28

O=C1OC2(c3ccc(O)cc3Oc3cc(O)ccc32)c2ccccc21
pKd (Lysozyme C (LYZ, Gallus gallus, UniProt P00698); binding; fluorescence): 5.42

COC(=O)c1c(O)cc(O)c(Cl)c1CCC(=O)Nc1ccccc1Cl
pKd (HSP90B1; ligand displacement; FP): 5.73

NC(=O)c1ccc(-c2nc(-c3ccc4c(c3)OCO4)c(-c3ccccn3)[nH]2)cc1
pKd (Epidermal growth factor receptor (EGFR, Homo sapiens, UniProt P00533); binding): < 5.00

C=CC(=O)N1CCC(C(=O)N(C)CC(=O)N2CCN(c3nc(-c4cnc(N)nc4C(F)F)nc(N4CCOCC4)n3)CC2)CC1
pKd (MTOR; binding; competition with immobilised ligand): 7.59

Cc1ncsc1-c1ccc(CNC(=O)[C@@H]2C[C@H](O)CN2C(=O)[C@@H](NC(=O)C2(F)CC2)C(C)(C)C)c(OCCc2ccc(CN3CCN(c4cc(-c5ccccc5O)nnc4N)CC3)cc2)c1
pKd (SMARCA2 bromodomain; binding; SPR): 5.92

C=CC(=O)N1CCC(C(=O)NCC(=O)N2CCN(c3nc(-c4cnc(N)nc4C(F)F)nc(N4CCOCC4)n3)CC2)CC1
pKd (MTOR; binding; competition with immobilised ligand): 7.49

CC(=O)N[C@H]1[C@H](O[C@H]2[C@H](O)[C@@H](NC(C)=O)C(O)O[C@@H]2CO)O[C@H](CO)[C@@H](O[C@@H]2O[C@H](CO)[C@@H](O)[C@H](O)[C@H]2NC(C)=O)[C@@H]1O (stereo partly shown)
pKd (Chitotriosidase-1 (Homo sapiens, UniProt Q13231); binding): 2.51

COC(=O)c1c(O)cc(O)c(Cl)c1CCC(=O)Nc1ccc(Br)cc1
pKd (HSP90B1; ligand displacement; FP): 5.82

CCCN1CCN(c2ccc(-c3cncc(Cl)c3N3CCC4(CCNC4=O)CC3)cc2)CC1
pKd (Protein kinase C delta type (PRKCD, Homo sapiens, UniProt Q05655); cell-free assay; lysate): 5.46

c1cncc(-c2cccc(Nc3nccc(NC4CCCCC4)n3)c2)c1
pKd (Non-receptor tyrosine-protein kinase TYK2, JH1 (TYK2, Homo sapiens, UniProt P29597); binding; competition with immobilised ligand): 6.46

COC(=O)c1c(O)cc(O)c(Cl)c1CCC(=O)Nc1ccccc1
pKd (HSP90B1; ligand displacement; FP): 4.69
